# In ChEMBL document CHEMBL1671628, “Cell density and cell aging as factors modulating antifungal resistance of Candida albicans biofilms” (2008):
# Legend:
# Candida albicans [1] = experiment: Antifungal activity against 24 hrs cultures of 10^7 cells/ml Candida albicans BF-1 biofilms by XTT reduction method; assay type: functional; settings: BF-1, 24 h
# In short: (§1)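 Washed late-exponential cells at 1 × 10^7 cells/ml in YNB + 100 mM glucose were adhered 1.5 h at 37°C with shaking at 75 rpm, washed, then grown 24 or 48 h at 37°C, 75 rpm. Biofilms were washed and exposed 24 or 48 h at 37°C to twofold dilutions in RPMI + 2% glucose. Read by XTT at A490. MIC50 is 50% reduction vs drug-free control. Three experiments, four replicates.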
# Candida albicans [2] = experiment: Antifungal activity against 48 hrs cultures of 10^7 cells/ml biofilm-derived Candida albicans BF-1 planktonic cells hrs by XTT reduction method; assay type: functional; settings: BF-1, 48 h
# In short: (§2)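 Biofilms grown from 1 × 10^7 cells/ml (YNB + 100 mM glucose, 1.5 h adherence, 37°C, 75 rpm) for 24 or 48 h, washed, scraped and moved to wells of serially double-diluted drugs. Incubated with drug 24 or 48 h, then XTT–menadione read at 490 nm. MIC50 = 50% reduction versus drug-free control.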
# Candida albicans [3] = experiment: Antifungal activity against 24 hrs cultures of 10^7 cells/ml Candida albicans ATCC 90028 biofilms by XTT reduction assay; assay type: functional; settings: ATCC 90028, 24 h; in short: as §1
# Candida albicans [4] = experiment: Antifungal activity against 10^8 cells/ml Candida albicans ATCC 90028 planktonic cells by XTT reduction assay; assay type: functional
# In short: (§3)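 High-density planktonic suspensions (10^7 or 10^8 cells/ml) added to serially double-diluted drugs as in the NCCLS setup, run in parallel in RPMI 1640 + 2% glucose and YNB + 100 mM glucose. Viability read by XTT (1 mg/ml) with menadione (0.4 mM stock, 5:1), 3 h dark at 37°C, A490 minus blank wells. MIC50 = lowest concentration giving 50% reduction versus drug-free control.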
# Candida albicans [5] = experiment: Antifungal activity against 48 hrs cultures of 10^8 cells/ml wild-type Candida albicans BF-1 biofilms by XTT reduction assay; settings: BF-1, 48 h
# Candida albicans [6] = experiment: Antifungal activity against 10^8 cells/ml Candida albicans SC5314 planktonic cells by XTT reduction assay; assay type: functional; in short: as §3
# Candida albicans [7] = experiment: Antifungal activity against 24 hrs cultures of 10^7 cells/ml biofilm-derived Candida albicans ATCC 90028 planktonic cells hrs by XTT reduction method; assay type: functional; settings: ATCC 90028, 24 h; in short: as §2
# Candida albicans [8] = experiment: Antifungal activity against 24 hrs cultures of 10^7 cells/ml Candida albicans BF-1 planktonic cells by XTT reduction method; assay type: functional; settings: BF-1, 24 h
# In short: (§4)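 Age-matched planktonic cultures were grown from the same 1 × 10^7 cells/ml YNB + 100 mM glucose suspension under the biofilm conditions for 24 or 48 h. They were tested against twofold drug dilutions by XTT reduction (3 h at 37°C in the dark, A490 minus blank). MIC50 is 50% reduction vs drug-free control.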
# Candida albicans [9] = experiment: Antifungal activity against 48 hrs cultures of 10^7 cells/ml Candida albicans BF-1 biofilms by XTT reduction method; assay type: functional; settings: BF-1, 48 h; in short: as §1
# Candida albicans [10] = experiment: Antifungal activity against 48 hrs cultures of 10^8 cells/ml Candida albicans ATCC 90028 biofilms by XTT reduction assay; settings: ATCC 90028, 48 h
# Candida albicans [11] = experiment: Antifungal activity against 10^7 cells/ml Candida albicans ATCC 90028 planktonic cells by XTT reduction assay; assay type: functional; in short: as §3
# Candida albicans [12] = experiment: Antifungal activity against 10^8 cells/ml wild-type Candida albicans BF-1 planktonic cells by XTT reduction assay; assay type: functional
# In short: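 Planktonic suspensions at 1 × 10^8 cells/ml added to twofold serial drug dilutions in 96-well plates (NCCLS format). Run in parallel in RPMI 1640 + 2% glucose and YNB + 100 mM glucose. Readout by XTT reduction: XTT–menadione in PBS, 3 h at 37°C in the dark, A490 minus blank. MIC50 is 50% reduction vs drug-free control.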
# Candida albicans [13] = experiment: Antifungal activity against 10^5 cells/ml Candida albicans ATCC 90028 by EUCAST method; assay type: functional
# In short: (§5)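 EUCAST AFST planktonic broth microdilution: RPMI 1640 plus 2% glucose, inoculum 0.5 × 10^5 to 2.5 × 10^5 cells/ml, twofold drug dilutions. Performed on three different occasions.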
# Candida albicans [14] = experiment: Antifungal activity against 48 hrs cultures of 10^7 cells/ml Candida albicans ATCC 90028 biofilms by XTT reduction method; assay type: functional; settings: ATCC 90028, 48 h; in short: as §1
# Candida albicans [15] = experiment: Antifungal activity against 24 hrs cultures of 10^7 cells/ml Candida albicans ATCC 90028 planktonic cells by XTT reduction method; assay type: functional; settings: ATCC 90028, 24 h
# In short: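 Standard 1 × 10^7 cells/ml suspension in YNB + 100 mM glucose propagated planktonically 24 h alongside age-matched biofilms, then exposed to twofold drug dilutions. Metabolic activity read by XTT–menadione reduction, 3 h dark, 37°C, A490 background-subtracted. MIC50 is the 50% reduction point versus drug-free control.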
# Candida albicans [16] = experiment: Antifungal activity against 48 hrs cultures of 10^7 cells/ml biofilm-derived Candida albicans ATCC 90028 planktonic cells hrs by XTT reduction method; assay type: functional; settings: ATCC 90028, 48 h
# In short: (§6)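 Biofilms grown 24 or 48 h from 1 × 10^7 cells/ml were washed, scraped and transferred into plates of twofold serially diluted drugs. They were incubated 24 or 48 h. MIC was read by XTT reduction (3 h at 37°C in the dark, A490 minus blank) as 50% reduction vs drug-free control.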
# Candida albicans [17] = experiment: Antifungal activity against 48 hrs cultures of 10^7 cells/ml Candida albicans BF-1 planktonic cells by XTT reduction method; assay type: functional; settings: BF-1, 48 h; in short: as §4
# Candida albicans [18] = experiment: Antifungal activity against 24 hrs cultures of 10^7 cells/ml Candida albicans SC5314 biofilms by XTT reduction assay; assay type: functional; settings: SC5314, 24 h; in short: as §1
# Candida albicans [19] = experiment: Antifungal activity against 48 hrs cultures of 10^7 cells/ml Candida albicans ATCC 90028 planktonic cells by XTT reduction method; assay type: functional; settings: ATCC 90028, 48 h; in short: as §4
# Candida albicans [20] = experiment: Antifungal activity against 24 hrs cultures of 10^7 cells/ml wild-type Candida albicans BF-1 biofilms by XTT reduction assay; assay type: functional; settings: BF-1, 24 h; in short: as §1
# Candida albicans [21] = experiment: Antifungal activity against 10^5 cells/ml wild-type Candida albicans BF-1 by EUCAST method; assay type: functional; in short: as §5
# Candida albicans [22] = experiment: Antifungal activity against 10^7 cells/ml wild-type Candida albicans BF-1 planktonic cells by XTT reduction assay; assay type: functional; in short: as §3
# Candida albicans [23] = experiment: Antifungal activity against 10^3 cells/ml wild-type Candida albicans BF-1 by NCCLS method; assay type: functional
# In short: (§7)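 Planktonic broth microdilution per NCCLS (CLSI): inoculum from 24-h SDA cultures adjusted to 0.5 McFarland at 520 nm, diluted in RPMI 1640 to about 0.5 × 10^3 to 2.5 × 10^3 cells/ml. Cells exposed to twofold drug dilutions, incubated 35°C for 48 h, then MIC read. Three separate occasions.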
# Candida albicans [24] = experiment: Antifungal activity against 10^3 cells/ml Candida albicans ATCC 90028 by NCCLS method; assay type: functional; in short: as §7
# Candida albicans [25] = experiment: Antifungal activity against 24 hrs cultures of 10^7 cells/ml biofilm-derived Candida albicans BF-1 planktonic cells hrs by XTT reduction method; assay type: functional; settings: BF-1, 24 h; in short: as §6
# Candida albicans [26] = experiment: Antifungal activity against 24 hrs cultures of 10^7 cells/ml Candida albicans ATCC 90028 biofilms by XTT reduction method; assay type: functional; settings: ATCC 90028, 24 h; in short: as §1
# Candida albicans [27] = experiment: Antifungal activity against 10^3 cells/ml Candida albicans SC5314 by NCCLS method; assay type: functional; in short: as §7
Structure (SMILES),MIC (Candida albicans [1]),MIC (Candida albicans [2]),MIC (Candida albicans [3]),MIC (Candida albicans [4]),MIC (Candida albicans [5]),MIC (Candida albicans [6]),MIC (Candida albicans [7]),MIC (Candida albicans [8]),MIC (Candida albicans [9]),MIC (Candida albicans [10]),MIC (Candida albicans [11]),MIC (Candida albicans [12]),MIC (Candida albicans [13]),MIC (Candida albicans [14]),MIC (Candida albicans [15]),MIC (Candida albicans [16]),MIC (Candida albicans [17]),MIC (Candida albicans [18]),MIC (Candida albicans [19]),MIC (Candida albicans [20]),further results
C[C@@H]1[C@H](O)[C@@H](C)/C=C/C=C/C=C/C=C/C=C/C=C/C=C/[C@H](O[C@@H]2O[C@H](C)[C@@H](O)[C@H](N)[C@@H]2O)C[C@@H]2O[C@](O)(C[C@@H](O)C[C@@H](O)[C@H](O)CC[C@@H](O)C[C@@H](O)CC(=O)O[C@H]1C)C[C@H](O)[C@H]2C(=O)O [AMPHOTERICIN B],32 µg/mL,3.75 µg/mL,15 µg/mL,0.46 µg/mL,30 µg/mL,0.46 µg/mL,0.46 µg/mL,0.93 µg/mL,32 µg/mL,15 µg/mL,0.23 µg/mL,0.93 µg/mL,0.23 µg/mL,16 µg/mL,0.46 µg/mL,1.87 µg/mL,0.93 µg/mL,32 µg/mL,0.46 µg/mL,30 µg/mL,MIC (Candida albicans [21]): 0.23 µg/mL; MIC (Candida albicans [22]): 0.46 µg/mL; MIC (Candida albicans [23]): 0.23 µg/mL; MIC (Candida albicans [24]): 0.23 µg/mL; MIC (Candida albicans [25]): 1.87 µg/mL; MIC (Candida albicans [26]): 16 µg/mL; MIC (Candida albicans [27]): 0.23 µg/mL
CC[C@H](C)C[C@H](C)CCCCCCCCC(=O)N[C@H]1C[C@@H](O)[C@@H](NCCN)NC(=O)[C@@H]2[C@@H](O)CCN2C(=O)[C@H]([C@H](O)CCN)NC(=O)[C@H]([C@H](O)[C@@H](O)c2ccc(O)cc2)NC(=O)[C@@H]2C[C@@H](O)CN2C(=O)[C@H]([C@@H](C)O)NC1=O [CASPOFUNGIN],> 100 µg/mL,0.2 µg/mL,100 µg/mL,0.2 µg/mL,> 100 µg/mL,0.2 µg/mL,0.2 µg/mL,0.4 µg/mL,> 100 µg/mL,100 µg/mL,0.2 µg/mL,0.4 µg/mL,0.2 µg/mL,100 µg/mL,0.2 µg/mL,0.4 µg/mL,0.4 µg/mL,> 100 µg/mL,0.4 µg/mL,> 100 µg/mL,MIC (Candida albicans [21]): 0.2 µg/mL; MIC (Candida albicans [22]): 0.2 µg/mL; MIC (Candida albicans [23]): 0.2 µg/mL; MIC (Candida albicans [24]): 0.2 µg/mL; MIC (Candida albicans [25]): 0.4 µg/mL; MIC (Candida albicans [26]): 100 µg/mL; MIC (Candida albicans [27]): 0.2 µg/mL
